Measured values: ChEMBL document CHEMBL1811814, “Synthesis and evaluation of indole, pyrazole, chromone and pyrimidine based conjugates for tumor growth inhibitory activities--development of highly efficacious cytotoxic agents” (Eur J Med Chem, 2010)

Assays:
Type in all cases: functional
Parameters in all cases: scale not given: the % may be the effect or the level left
NCI/ADR-RES = test: Growth inhibition of human NCI/ADR-RES cells assessed tumor cell growth at 10^-5 M
In short: (§1)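 NCI 60-human-tumor-cell-line panel screen. Each compound was tested at a single concentration of 10^-5 M, and percent growth of tumor cells was recorded for each cell line. Growth inhibition was expressed from these percent-growth values.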

HOP-92 = test: Growth inhibition of human HOP92 cells assessed tumor cell growth at 10^-5 M; in short: as §1
HCT-15 = test: Growth inhibition of human HCT15 cells assessed tumor cell growth at 10^-5 M; in short: as §1
NCI-H522 = test: Growth inhibition of human NCI-H522 cells assessed tumor cell growth at 10^-5 M; in short: as §1
SF-295 = test: Growth inhibition of human SF295 cells assessed tumor cell growth at 10^-5 M; in short: as §1
OVCAR-5 = test: Growth inhibition of human OVCAR5 cells assessed tumor cell growth at 10^-5 M; in short: as §1
KM12 = test: Growth inhibition of human KM12 cells assessed tumor cell growth at 10^-5 M; in short: as §1
UO-31 = test: Growth inhibition of human UO31 cells assessed tumor cell growth at 10^-5 M
In short: (§2)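 Single-dose screen at 10^-5 M across the 60 human tumor cell line panel, run to NCI standards. The value is the percent growth of each cell line in the presence of compound. Compounds active at this dose moved on to five-concentration testing (10^-4 to 10^-8 M).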

SR = test: Growth inhibition of human SR cells assessed tumor cell growth at 10^-5 M; in short: as §2
MDA-MB-435 = test: Growth inhibition of human MDA-MB-435 cells assessed tumor cell growth at 10^-5 M; in short: as §1
SF-268 = test: Growth inhibition of human SF268 cells assessed tumor cell growth at 10^-5 M; in short: as §1
OVCAR-8 = test: Growth inhibition of human OVCAR8 cells assessed tumor cell growth at 10^-5 M; in short: as §1
NCI-H226 = test: Growth inhibition of human NCI-H226 cells assessed tumor cell growth at 10^-5 M; in short: as §1
UACC-257 = test: Growth inhibition of human UACC257 cells assessed tumor cell growth at 10^-5 M; in short: as §2
SK-OV-3 = test: Growth inhibition of human SKOV3 cells assessed tumor cell growth at 10^-5 M; in short: as §1
[1] = Growth inhibition of human Hs 578T cells assessed tumor cell growth at 10^-5 M; in short: as §1
HCT-116 = test: Growth inhibition of human HCT116 cells assessed tumor cell growth at 10^-5 M; in short: as §1
[2] = Growth inhibition of human […] cells assessed tumor cell growth at 10^-5 M; in short: as §1
MDA-MB-231 = test: Growth inhibition of human MDA-MB-231 cells assessed tumor cell growth at 10^-5 M; in short: as §1
SK-MEL-5 = test: Growth inhibition of human SK-MEL-5 cells assessed tumor cell growth at 10^-5 M; in short: as §1
ACHN = test: Growth inhibition of human ACHN cells assessed tumor cell growth at 10^-5 M; in short: as §1
SK-MEL-28 = test: Growth inhibition of human SK-MEL-28 cells assessed tumor cell growth at 10^-5 M; in short: as §1
K562 = test: Growth inhibition of human K562 cells assessed tumor cell growth at 10^-5 M; in short: as §1
SNB-75 = test: Growth inhibition of human SNB75 cells assessed tumor cell growth at 10^-5 M; in short: as §2
LOX IMVI = test: Growth inhibition of human LOXIMVI cells assessed tumor cell growth at 10^-5 M; in short: as §1
IGROV-1 = test: Growth inhibition of human IGROV1 cells assessed tumor cell growth at 10^-5 M; in short: as §1
HT-29 = test: Growth inhibition of human HT-29 cells assessed tumor cell growth at 10^-5 M; in short: as §1
RXF 393 = test: Growth inhibition of human RXF393 cells assessed tumor cell growth at 10^-5 M; in short: as §1
A549 = test: Growth inhibition of human A549 cells assessed tumor cell growth at 10^-5 M; in short: as §1
SF-539 = test: Growth inhibition of human SF539 cells assessed tumor cell growth at 10^-5 M; in short: as §1
OVCAR-3 = test: Growth inhibition of human OVCAR3 cells assessed tumor cell growth at 10^-5 M; in short: as §1
BT-549 = test: Growth inhibition of human BT549 cells assessed tumor cell growth at 10^-5 M; in short: as §1
NCI-H23 = test: Growth inhibition of human NCI-H23 cells assessed tumor cell growth at 10^-5 M; in short: as §1
CAKI-1 = test: Growth inhibition of human Caki1 cells assessed tumor cell growth at 10^-5 M; in short: as §1
786-0 = test: Growth inhibition of human 786-0 cells assessed tumor cell growth at 10^-5 M; in short: as §1
SNB-19 = test: Growth inhibition of human SNB19 cells assessed tumor cell growth at 10^-5 M; in short: as §2
Malme-3M = test: Growth inhibition of human MALME-3M cells assessed tumor cell growth at 10^-5 M; in short: as §1
COLO 205 = test: Growth inhibition of human COLO205 cells assessed tumor cell growth at 10^-5 M; in short: as §1
EKVX = test: Growth inhibition of human EKVX cells assessed tumor cell growth at 10^-5 M; in short: as §1
HOP-62 = test: Growth inhibition of human HOP62 cells assessed tumor cell growth at 10^-5 M; in short: as §1
A498 = test: Growth inhibition of human A498 cells assessed tumor cell growth at 10^-5 M; in short: as §1
PC-3 = test: Growth inhibition of human PC3 cells assessed tumor cell growth at 10^-5 M; in short: as §1
SN12C = test: Growth inhibition of human SN12C cells assessed tumor cell growth at 10^-5 M; in short: as §1
NCI-H460 = test: Growth inhibition of human NCI-H460 cells assessed tumor cell growth at 10^-5 M; in short: as §1
OVCAR-4 = test: Growth inhibition of human OVCAR4 cells assessed tumor cell growth at 10^-5 M; in short: as §1
HL-60(TB) = test: Growth inhibition of human HL-60(TB) cells assessed tumor cell growth at 10^-5 M
In short: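 HL-60(TB), part of the 60-line panel, tested at a single concentration of 10^-5 M. The read-out is percent tumor cell growth relative to untreated growth.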

U-251 = test: Growth inhibition of human U251 cells assessed tumor cell growth at 10^-5 M; in short: as §2
MDA-MB-468 = test: Growth inhibition of human MDA-MB-468 cells assessed tumor cell growth at 10^-5 M; in short: as §1
NCI-H322M = test: Growth inhibition of human NCI-H322M cells assessed tumor cell growth at 10^-5 M; in short: as §1
TK-10 = test: Growth inhibition of human TK10 cells assessed tumor cell growth at 10^-5 M; in short: as §2
HCC 2998 = test: Growth inhibition of human HCC2998 cells assessed tumor cell growth at 10^-5 M; in short: as §1
DU-145 = test: Growth inhibition of human DU145 cells assessed tumor cell growth at 10^-5 M; in short: as §1
T47D = test: Growth inhibition of human T47D cells assessed tumor cell growth at 10^-5 M; in short: as §2
M14 = test: Growth inhibition of human M14 cells assessed tumor cell growth at 10^-5 M; in short: as §1
SW-620 = test: Growth inhibition of human SW620 cells assessed tumor cell growth at 10^-5 M; in short: as §2
MCF7 = test: Growth inhibition of human MCF7 cells assessed tumor cell growth at 10^-5 M; in short: as §1
SK-MEL-2 = test: Growth inhibition of human SK-MEL-2 cells assessed tumor cell growth at 10^-5 M; in short: as §1
UACC-62 = test: Growth inhibition of human UACC62 cells assessed tumor cell growth at 10^-5 M; in short: as §2
CCRF-CEM = test: Growth inhibition of human CCRF-CEM cells assessed tumor cell growth at 10^-5 M; in short: as §1
MOLT-4 = test: Growth inhibition of human MOLT4 cells assessed tumor cell growth at 10^-5 M; in short: as §1

`CC1=NN(c2cccc(Cl)c2)C(=O)/C1=C\c1cn(Cc2ccccc2)c2ccccc12` showed an Activity (NCI/ADR-RES) of 100.71%, an Activity (HOP-92) of 94.45% and an Activity (HCT-15) of 97.68%. For the same compound, the Activity (NCI-H522) was 86.7%, the Activity (SF-295) was 74.11% and the Activity (OVCAR-5) was 43.95%. For the same compound, the Activity (KM12) was 93.39%, the Activity (UO-31) was 71.93% and the Activity (SR) was 86.52%. For the same compound, the Activity (MDA-MB-435) was 106.21%, the Activity (SF-268) was 95.57% and the Activity (OVCAR-8) was 97.42%. It also gave an Activity (NCI-H226) of 16.9%, an Activity (UACC-257) of 93.1% and an Activity (SK-OV-3) of 71.03%. For the same compound, the Activity [1] was 90.49%, the Activity (HCT-116) was 81.87% and the Activity [2] was 88.18%. The Activity (MDA-MB-231) was 89.94%, the Activity (SK-MEL-5) was 90.4% and the Activity (ACHN) was 84.07%. It also gave an Activity (SK-MEL-28) of 98.38%, an Activity (K562) of 93.59% and an Activity (SNB-75) of 80.99%. The Activity (LOX IMVI) was 87%, the Activity (IGROV-1) was 85.79% and the Activity (HT-29) was 93.03%. For the same compound, the Activity (RXF 393) was 92.68%, the Activity (A549) was 90.89% and the Activity (SF-539) was 96.45%. For the same compound, the Activity (OVCAR-3) was 95.7%, the Activity (BT-549) was 107.13% and the Activity (NCI-H23) was 88.9%. The Activity (CAKI-1) was 89.4%, the Activity (786-0) was 100.84% and the Activity (SNB-19) was 93.46%. The Activity (Malme-3M) was 92.02%, the Activity (COLO 205) was 96.36% and the Activity (EKVX) was 82.36%. For the same compound, the Activity (HOP-62) was 81.96%, the Activity (A498) was 89.58% and the Activity (PC-3) was 84.66%. For the same compound, the Activity (SN12C) was 101.76%, the Activity (NCI-H460) was 55.83% and the Activity (OVCAR-4) was 88.56%. It also gave an Activity (HL-60(TB)) of 99.67%, an Activity (U-251) of 89.34% and an Activity (MDA-MB-468) of 76.71%. It also gave an Activity (NCI-H322M) of 105.8%, an Activity (TK-10) of 154.6% and an Activity (HCC 2998) of 109.37%. The Activity (DU-145) was 103.96%, the Activity (T47D) was 67.17% and the Activity (M14) was 93.78%. For the same compound, the Activity (SW-620) was 93.2%, the Activity (MCF7) was 72.9% and the Activity (SK-MEL-2) was 90.21%. The Activity (UACC-62) was 78.13%, the Activity (CCRF-CEM) was 109.04% and the Activity (MOLT-4) was 89.6%.
